# A selection: hits, their analogues and other compounds. The true share with any hit is near 3.1%.
# FGF22 binding – FGF22 (human) thermal shift binding. Q9HCT0. recombinant FGF22 thermal shift, SYPRO orange fluorescence; percent of sucrose octasulfate shift, DMSO zero. activity (Tm shift, normalised), % at 9.99 µM. actives 1.5% (n = 340,000);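 active = mean Tm shift, scaled 0 neutral to 100 positive control, at about 1.3% or above, every replicate too, limit read from the data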
# Target sequence (Q9HCT0 whole entry, looked up): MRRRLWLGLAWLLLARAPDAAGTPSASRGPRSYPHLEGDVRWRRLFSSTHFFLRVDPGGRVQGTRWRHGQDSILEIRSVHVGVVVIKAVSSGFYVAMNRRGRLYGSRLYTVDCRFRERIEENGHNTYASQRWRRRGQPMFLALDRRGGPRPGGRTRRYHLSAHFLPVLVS
# PAX8 reporter – PAX8 transcriptional activity inhibition; RMG-I TPO-luciferase reporter, SteadyGlo, 24 h; inhibition, % at 12.6 µM; actives 1.2% (n = 360,000);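 active = mean replicate inhibition at least 60% with every replicate also reaching 60%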;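 also: luciferase light reporting Pax8 driven TPO promoter activity; plate controls were median of neutral control wells for no effect and mitoxantrone controls for full effect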
# PGC1a acetyl inh – PGC1a acetylation modulation, inhibitor mode; U2OS PGC1a acetylation, AlphaScreen anti-acetyl-lysine; with virally co-expressed GCN5 acetyltransferase; inhibition, % at 15.6 µM; actives 0.17% (n = 350,000); AID 651687;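 active = every replicate shows inhibition of at least 40%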;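 also: 0% = neutral control wells and 100% = positive control wells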
# Env fusion inh – inhibitors of HIV Env-mediated cell fusion. HeLa-JRFL Env/CEM21 cell fusion, luciferase. actives 1.1% (n = 360,000). AID 651610. inhibition, % at 12.3 µM;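 active = mean replicate inhibition score of at least 50 and every replicate individually at or above 50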;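 also: 0% = plate neutral controls and 100% = maraviroc near 300 nM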
# FN deposit inh – fibronectin deposition inhibition. AID 743247. AH1F fibroblasts, Alexa488-fibronectin deposition fluorescence, overnight. actives 0.086% (n = 350,000). inhibition, % at 12.6 µM;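 active = mean inhibition across replicates of 30% or more, regardless of how many single replicates reach that level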;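 also: positive control wells lacked labelled fibronectin entirely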
#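 Measured by – fluorescence 485/525 nm · System – AH1F fibroblast monolayer, labelled fibronectin deposition · Amount – 10000 cells per well · Buffer or medium – serum-reduced DMEM (2% serum) · Doses – single dose, pinned · Also added – fluorescent fibronectin at 24 nM final · Schedule – 1 h cell attachment, overnight exposure to compound and label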
# EWS-Fli block – inhibitors of EWS/Fli oncoprotein transcriptional activity; A673 NR0B1-luciferase reporter, viability-normalised; inhibition, % at 12.6 µM; actives 0.67% (n = 350,000);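 active = mean inhibition of at least 50% after viability correction, with every replicate also passing that limit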;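 also: firefly luciferase signal divided by Alamar Blue viability fluorescence both relative to DMSO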
# An asterisk follows results filed as active; ? = inconclusive; . = no result given; [ ] = remark or other dose.
SMILES,FGF22 binding,PAX8 reporter,PGC1a acetyl inh,Env fusion inh,FN deposit inh,EWS-Fli block
CN1c2ccc(-c3cccc(C#N)c3)cc2[C@H]2[C@H](CCN2S(=O)(=O)c2ccccc2F)[C@H]1CO,-0.3,102.3*,13.4,.,6.2,22.4
CS(=O)(=O)N1CC(=O)N2[C@H](CO)[C@@H](c3ccc(Br)cc3)[C@@H]2C1,-0.1,-19.3,3.1,.,-1.4,-7.0
C[C@H]1CN([C@@H](C)CO)C(=O)c2cccc(NS(=O)(=O)c3cn(C)cn3)c2O[C@H]1CN(C)Cc1ccccc1,0.5,-24.1,.,2.8[16.7 µM],.,-1.6
COc1ccc(S(=O)(=O)NCc2ccccn2)cc1NC(=O)c1ccccc1C,-0.2,14.6,-7.7,15.6,-8.2,60.4*
CC(=O)c1sc(NC(=O)c2ccc(C(C)(C)C)cc2)nc1C,40.9,-58.0,-0.2,-106.5,1.9,-31.0
CCC(C)(C)NC(=O)C(c1ccc(OC)cc1)N(Cc1ccco1)C(=O)CCC(=O)Nc1cc(C)on1 (stereo unspecified),.,15.4,-8.1,33.9*,-0.1,.
COc1ccc(S(=O)(=O)N(C)C[C@H]2Oc3ccc(NC(=O)Nc4c(C)noc4C)cc3CC(=O)N([C@H](C)CO)C[C@@H]2C)cc1,0.1,.,5.5,-9.1[16.7 µM],.,-22.7
O=C(Nc1cc(C(F)(F)F)ccc1N1CCOCC1)C1=NN(c2ccccc2)C(=O)CC1,-0.3,80.4*,.,-3.0,0.4,.
CC1(C(=O)NCc2cccc(C(F)(F)F)c2)CCN1Cc1ccc(-c2ccccc2)o1 (stereo unspecified),0.3,74.2*,-11.9,?,4.4,12.5
C[C@@H]1CN([C@@H](C)CO)S(=O)(=O)c2ccc(C3=CCCCC3)cc2O[C@@H]1CN(C)C(=O)Nc1ccc2c(c1)OCO2,0.1,25.3,-21.7,.,.,10.7
C=CC[C@@H](CC(=O)N[C@@H](CO)Cc1ccccc1)C(=O)N[C@H](COC(=O)[C@@H](CC=C)Cc1ccc(F)cc1)Cc1ccccc1,0.0,9.1,.,-7.7,4.6,-5.0
C[C@@H]1CN([C@H](C)CO)C(=O)c2cc(NC(=O)CCCCCC(=O)Nc3ccccc3N)ccc2O[C@H]1CN(C)S(=O)(=O)c1ccc(F)cc1,-0.4,18.8,-4.2,.,-4.8,-3.8
CCC(C)NS(=O)(=O)c1ccc(NC(=O)C2CCCO2)cc1 (stereo unspecified),43.2*,-6.6,.,-13.1,12.1,1.6
COc1ccc2c3c([nH]c2c1)[C@H](CO)N(C(=O)NC(C)C)CC31CCN(C(=O)c2ccccn2)CC1,-0.3,.,9.7,.,.,-11.5
CCC(=O)N[C@@H]1CC[C@H](CC(=O)NCCN2CCCCC2)O[C@H]1CO,-0.1,-7.4,-11.3,-20.3[16.7 µM],-2.1,2.5
O=C(/C=C/C(Cl)(Cl)Cl)Nc1ccc(Cl)cc1,0.0,51.2,9.0,-5.0,-2.3,52.6*
CCOc1ccc(/C=C/c2c([N+](=O)[O-])c(=O)n(C)c(=O)n2C)cc1,0.2,-98.6,16.3,7.5,-1.0,0.4
N/C(Cn1cncn1)=N\NC(=O)C(=O)Nc1ccccc1,0.3,5.3,16.5,6.5,4.5,-20.6
O=c1[nH]c2ccc(S(=O)(=O)N3CCCCC3)cc2[nH]1,0.2,.,-4.2,.,.,-0.2
Cc1ccc2[nH]c(CN3CCC(CO)(CC4CCCCO4)CC3)c(C)c2c1 (stereo unspecified),42.9*,14.6,-11.5,-28.8,3.9,-21.2
CC1CCC(NC(=O)C2CCN(S(=O)(=O)c3ccc4nc5c(c(C(=O)O)c4c3)CC(C)CC5)CC2)CC1 (stereo unspecified),43.2*,5.8,7.2,1.6,6.3,16.2
CN1CCN(C(=O)c2cnn(-c3ccccc3)c2NC(=O)c2ccccc2)CC1,43.4*,-9.6,.,-63.2,-5.8,5.0
N#CCCn1cc(C(=O)NCc2ccccc2)c(-c2cccs2)n1,43.0*,6.0,2.8,10.8,-4.1,-2.3
O=C(C[C@H]1CC[C@H](NS(=O)(=O)c2ccccc2F)[C@H](CO)O1)NCCCN1CCOCC1,0.0,-13.0,-3.3,11.6[16.7 µM],1.8,-5.7
CN(C[C@H](Cc1ccccc1)N(C[C@H](CC1CCCCC1)N(CCc1ccccc1)N=O)N=O)N=O,-0.1,-15.9,.,67.3*,8.3,5.7
SMILES,FGF22 binding,PAX8 reporter,PGC1a acetyl inh,Env fusion inh,FN deposit inh,EWS-Fli block
CC(C)SCC(=O)Nc1ncc2c(n1)-c1ccccc1CC2,43.8*,-8.5,12.5,-3.6,-5.1,-51.3
S=c1[nH]c(-c2ccccc2)cs1,0.5,-27.6,.,-26.1,-8.8,-5.1
CC1SC(=NC(=O)c2ccncc2)NC1=O (stereo unspecified),44.5*,-4.4,.,17.1,.,4.0
C[C@@H]1CCCCO[C@@H](CN(C)C(=O)CCCN(C)C)[C@@H](C)CN([C@@H](C)CO)C(=O)c2cc(NC(=O)C3CCCCC3)ccc2O1,1.1,.,1.7,17.5[16.7 µM],.,-9.5
COc1ccc(S(=O)(=O)Nc2ccc3c(c2)C(=O)N([C@@H](C)CO)C[C@H](C)[C@@H](CN(C)Cc2ccc(Cl)c(Cl)c2)OCCCC[C@H](C)O3)cc1,-0.7,42.5,17.0,59.4*[16.7 µM],.,-3.0
COc1ccc(OC)c(C2=CC(=O)C[C@H](c3ccc4c(c3)OCO4)C2)c1,0.1,-6.6,-27.5,1.6,-1.0,65.7*
O=C(O)C[C@H]1C[C@H]2c3cc(NC(=O)Nc4ccccc4)ccc3O[C@H]2[C@H](CO)O1,-0.2,-10.0,13.8,0.1[16.7 µM],-7.4,-0.4
C[C@H](CO)N1C[C@H](C)[C@H](CN(C)C(=O)Nc2ccc3c(c2)OCO3)OCc2cn(nn2)CCCC1=O,.,0.5,4.4,.,4.2,-2.0
C[C@H](CO)N1C[C@H](C)[C@@H](CN(C)Cc2ccc(Cl)c(Cl)c2)OCCCC[C@H](C)Oc2ccc(NS(=O)(=O)c3ccc(Cl)cc3)cc2C1=O,0.6,100.9*,-15.9,-18.3[16.7 µM],3.2,7.8
C[C@@H]1CN([C@H](C)CO)S(=O)(=O)c2ccc(C#CC3CC3)cc2O[C@@H]1CN(C)Cc1cncnc1,.,.,9.9,24.7[16.7 µM],.,-7.2
COC(=O)/C(=C\c1cc(OC)c(OC)c(OC)c1)c1nc2ccccc2[nH]1,43.5*,-2.6,.,-13.1,-1.1,-1.8
COc1ccc(CNC(=O)CN(Cc2ccc(Cl)cc2)S(=O)(=O)c2ccccc2)cc1,.,.,-22.9,59.4*,2.0,.
C[C@H](CO)N1C[C@H](C)[C@H](CN(C)S(=O)(=O)c2cccs2)Oc2ccc(NC(=O)Cc3ccccc3)cc2CC1=O,0.6,2.0,10.6,95.5*[16.7 µM],.,2.6
O=C(Nc1ccccc1)C1Cc2c(-c3ccc(Cl)cc3)ccnc2O1 (stereo unspecified),0.2,-19.8,.,15.1,-2.3,2.0
C[C@@H]1CN([C@H](C)CO)C(=O)c2cc(NC(=O)Nc3ccc4c(c3)OCO4)ccc2O[C@@H](C)CCCCO[C@@H]1CN(C)Cc1ccc(Cl)c(Cl)c1,0.0,.,4.5,31.4[16.7 µM],.,-8.9
CCCC(=O)NC(NC(=S)Nc1ccc(N=Nc2ccccc2)cc1)C(Cl)(Cl)Cl (stereo unspecified),0.2,64.1*,.,.,-9.6,15.1
CC(=NNc1nc2ccccc2o1)c1ncccn1,-0.3,74.1*,-24.0,-198.5,-11.9,-1.0
C[C@H]1CN([C@@H](C)CO)C(=O)Cc2cc(NC(=O)NC3CCCCC3)ccc2O[C@H]1CN(C)Cc1ccc(-c2ccccc2)cc1,0.1,103.2*,-5.4,16.1[16.7 µM],.,10.2
Cc1[nH]c2ccccc2c1C(=O)NS(=O)(=O)Nc1ccccc1,43.4*,15.8,-13.4,-1.0,10.2,4.0

# Compound activity deposited in PubChem by Broad Institute.
